Experimental data from paper PMC3023924 (Bioorganic & medicinal chemistry, 2010).
Structures can show the parent of a compound that is named as a salt.

Experiments:
[1] = molecular target: T1, human dopamine transporter (hDAT) (Homo sapiens, UniProt Q01959); assay: [3H]-WIN-35,428 binding inhibition at hDAT N2A neuroblastoma cells; details: from Ki values
[2] = molecular target: T1, human dopamine transporter (hDAT); assay: [3H]-dopamine uptake inhibition at hDAT N2A neuroblastoma cells; assay type: cell-based; details: Table 1
DAT = details: cited from earlier work; for IC50: read-out: DAT IC50 for inhibition of [3H]-WIN-35,428 binding
6Xhis-hDAT = 6Xhis-hDAT (Homo sapiens, UniProt Q01959); assay: DAT photoaffinity labeling with [125I]-; assay type: binding; details: HEK hDAT cells; 30 nM, UV 254 nm, immunoprecipitation (not shown)
[3] = Storage stability of radioligand by HPLC; assay type: physicochemical; details: 20 weeks at −20 °C in the dark
How it was run: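 The radioiodinated test compound was made by Chloramine-T iododestannylation and purified by reversed-phase HPLC (C-18, 8 × 100 mm, 6 μm; 3 mL/min; MeOH 35%/CH₃CN 35%/aqueous 30% with Et₃N 2.1% v/v and HOAc 2.8% v/v; radioactivity plus UV 254 nm detection). It was then trapped on a C-18 cartridge and eluted with MeOH. The storage period spanned more than two ¹²⁵I half-lives.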

[4] = tested on: adult attention-deficit hyperactivity disorder (ADHD); details: immediate-release and long-acting preparations; cited from earlier work
rat striatal DAT = rat striatal DAT (Rattus norvegicus, UniProt P23977); assay: DAT photoaffinity labeling with [125I]-; assay type: binding; details: 30 nM [125I]-(±)-3a; 10 μM or 100 μM competitor; band density vs. control
rDAT = details: pattern previously seen; cited from earlier work

T1 sequence (Q01959 whole entry): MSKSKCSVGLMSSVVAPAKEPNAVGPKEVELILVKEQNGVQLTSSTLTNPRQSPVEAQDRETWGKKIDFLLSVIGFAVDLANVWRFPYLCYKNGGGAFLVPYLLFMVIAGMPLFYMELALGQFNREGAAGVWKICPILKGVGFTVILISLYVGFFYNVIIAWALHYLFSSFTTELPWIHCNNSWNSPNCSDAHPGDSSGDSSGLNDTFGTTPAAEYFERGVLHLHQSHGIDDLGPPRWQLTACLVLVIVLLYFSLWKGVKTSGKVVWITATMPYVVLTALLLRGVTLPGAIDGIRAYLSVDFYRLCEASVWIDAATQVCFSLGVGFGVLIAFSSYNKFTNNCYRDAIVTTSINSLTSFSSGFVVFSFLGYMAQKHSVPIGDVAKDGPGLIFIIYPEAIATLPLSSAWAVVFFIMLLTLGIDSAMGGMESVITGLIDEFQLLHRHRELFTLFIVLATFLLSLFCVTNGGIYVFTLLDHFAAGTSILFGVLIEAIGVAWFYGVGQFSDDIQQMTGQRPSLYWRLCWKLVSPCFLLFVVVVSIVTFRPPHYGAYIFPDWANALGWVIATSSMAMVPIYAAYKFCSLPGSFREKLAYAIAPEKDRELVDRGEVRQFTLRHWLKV
Chain of 6Xhis-hDAT (Q01959 whole entry): as above
Chain of rat striatal DAT (P23977 whole entry): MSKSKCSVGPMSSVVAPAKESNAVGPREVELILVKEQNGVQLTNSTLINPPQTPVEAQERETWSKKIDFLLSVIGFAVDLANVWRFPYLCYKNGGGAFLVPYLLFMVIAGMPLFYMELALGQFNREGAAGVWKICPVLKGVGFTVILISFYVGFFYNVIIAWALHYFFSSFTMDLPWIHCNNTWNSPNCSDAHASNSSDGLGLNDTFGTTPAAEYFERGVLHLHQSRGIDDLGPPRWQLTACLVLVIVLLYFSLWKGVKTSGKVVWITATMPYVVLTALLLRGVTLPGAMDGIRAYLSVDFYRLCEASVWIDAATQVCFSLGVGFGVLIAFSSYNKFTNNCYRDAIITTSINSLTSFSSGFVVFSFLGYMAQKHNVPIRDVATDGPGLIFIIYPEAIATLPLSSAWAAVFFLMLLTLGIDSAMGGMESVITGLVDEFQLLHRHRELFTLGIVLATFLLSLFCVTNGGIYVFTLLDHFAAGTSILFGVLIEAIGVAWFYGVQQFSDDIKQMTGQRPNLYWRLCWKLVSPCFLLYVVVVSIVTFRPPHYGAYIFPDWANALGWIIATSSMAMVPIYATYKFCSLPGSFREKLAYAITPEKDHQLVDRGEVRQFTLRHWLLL

In the case of `COC(=O)[C@H](c1ccc(I)cc1)[C@H]1CCCCN1` (racemic) [(±)-1b, (±)-threo-4-Iodomethylphenidate Hydrochloride], the “improvement in DAT affinity versus methylphenidate” value [1] is given as “approximately two-fold”, the “comparison of binding and uptake inhibition values” [2] is given as “essentially the same value for binding and uptake inhibition” and the “higher DAT affinity versus methylphenidate” value (DAT; previous pharmacological results) is given as ~ 6 fold. The IC50 (DAT) was 0.014 ± 0.0001 µM.
In the case of `COC(=O)[C@H](c1cccc(I)c1)[C@H]1CCCCN1` (racemic) [(±)-1f, (±)-threo-3-Iodomethylphenidate Hydrochloride], the “improvement in DAT affinity versus methylphenidate” value [1] is reported as ~ 5.5 fold.
In the case of `COC(=O)C(c1ccc([125I])cc1)[C@H]1CCCCN1Cc1ccc(N=[N+]=[N-])cc1` (mixture of isomers) [[^125I]-(±)-3a, [^125I]-(±)-threo-N-(p-Azido-benzyl)-4-iodomethylphenidate], the “irreversible incorporation into DAT (labeled protein of ~80 kDa)” value (6Xhis-hDAT) is reported as “demonstrating the incorporation of [^125I]-(±)-3a into the DAT” and the “radiochemical purity after storage” value [3] is reported as “about 80%”.
In the case of `Fc1ccc(C(OCCN2CCN(CCCc3ccccc3)CC2)c2ccc(F)cc2)cc1` [GBR-12,909], the “comparison of binding and uptake inhibition values” (rDAT) is given as “essentially the same value for binding and uptake inhibition”.
In the case of `CN1[C@@H]2CC[C@H]1C[C@@H](OC(c1ccccc1)c1ccccc1)C2` [benztropine], the “comparison of binding and uptake inhibition values” (rDAT) is listed as “essentially the same value for binding and uptake inhibition”.
In the case of `COC(=O)[C@H]1[C@@H](c2ccc(F)cc2)C[C@@H]2CC[C@H]1N2C` [β-CFT, (−)-2-β-carbomethoxy-3-β-(4-fluorophenyl)tropane], the “block of [125I]-(±)-3a incorporation into DAT” value (rat striatal DAT) is reported as 75–90%.
